# Assay outcomes as filed in PubChem.
# Shown are actives, neighbours in structure and some others; about 2.3% of the full set was active somewhere.
# TRPC4 act = activators of mouse TRPC4 channel, primary screen, Fluo4 calcium, HEK293 TRPC4beta/mu-opioid cells; Short transient receptor potential channel 4 (Mus musculus), Q9QUQ5; Fluo4 calcium fluorescence; stronger effect = higher value; B-score at 10 µM; 310,000 tested, 0.49% active; AID 2237, 2010;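 active = B-score above 5 SD of library B-scores, and initial fluorescence ratio not above library mean plus 5 SD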;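 also: positive B-score marks a calcium rise read as TRPC4 activation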
#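 Assay system – TRPC4beta and mu-opioid receptor HEK293 stable cells · Measured by – Fluo4 fluorescence, kinetic · Schedule – dye loading 45 min room temperature, 110 s kinetic read · Read-out – B-scored integrated calcium fluorescence ratio · Controls – buffer and maximal DAMGO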
# TRPC6 inh = mouse TRPC6 channel inhibitors, primary screen, cell-based, HEK293, membrane potential dye | 310,000 tested, 1.1% active | ACh-evoked depolarization; stronger effect = lower value | Short transient receptor potential channel 6 (Mus musculus), Q61143 | B-score at 10 µM;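 active = B-score under library mean minus 3 SD, initial fluorescence not abnormally high, positive integrated signal ratio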;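 also: B-score derived from integrated fluorescence ratio over the kinetic read; more negative B-score means stronger inhibition of depolarization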
# Target sequence (Q61143 whole entry, looked up): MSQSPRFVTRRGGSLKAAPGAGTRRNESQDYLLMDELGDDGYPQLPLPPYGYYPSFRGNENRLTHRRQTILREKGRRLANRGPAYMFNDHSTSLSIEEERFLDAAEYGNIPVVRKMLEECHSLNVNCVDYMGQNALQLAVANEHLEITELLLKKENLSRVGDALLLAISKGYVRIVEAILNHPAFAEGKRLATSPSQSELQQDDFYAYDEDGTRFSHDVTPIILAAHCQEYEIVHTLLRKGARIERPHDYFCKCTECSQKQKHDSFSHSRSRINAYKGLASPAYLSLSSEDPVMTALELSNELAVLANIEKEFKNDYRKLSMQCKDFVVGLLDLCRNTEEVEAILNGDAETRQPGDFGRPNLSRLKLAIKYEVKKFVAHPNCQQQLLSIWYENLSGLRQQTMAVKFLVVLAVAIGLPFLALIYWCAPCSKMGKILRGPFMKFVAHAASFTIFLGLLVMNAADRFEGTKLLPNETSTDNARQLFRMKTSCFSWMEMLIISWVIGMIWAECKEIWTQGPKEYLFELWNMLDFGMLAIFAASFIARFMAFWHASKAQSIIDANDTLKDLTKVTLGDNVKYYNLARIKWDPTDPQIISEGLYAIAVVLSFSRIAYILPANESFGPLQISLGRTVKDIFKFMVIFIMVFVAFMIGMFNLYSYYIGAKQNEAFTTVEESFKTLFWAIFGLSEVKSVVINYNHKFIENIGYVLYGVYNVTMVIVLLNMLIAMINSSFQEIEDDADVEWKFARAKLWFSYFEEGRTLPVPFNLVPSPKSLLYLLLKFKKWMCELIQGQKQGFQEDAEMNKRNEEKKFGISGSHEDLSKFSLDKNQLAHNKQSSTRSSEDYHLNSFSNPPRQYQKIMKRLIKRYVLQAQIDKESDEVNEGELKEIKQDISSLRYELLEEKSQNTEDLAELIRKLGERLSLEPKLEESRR
# TRPC6 activator = mouse TRPC6 channel activators, primary screen, cell-based, HEK293, membrane potential dye | 310,000 tested, 0.13% active | B-score at 10 µM | AID 2550, 2010 | Short transient receptor potential channel 6 (Mus musculus), Q61143 | HEK293-TRPC6 membrane potential dye fluorescence; stronger effect = higher value;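 active = B-score of the integrated fluorescence ratio above library mean plus 3 SD, and starting fluorescence ratio within library mean plus 5 SD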;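 also: higher score means more depolarization so channel activation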
# TRPC4 potent = positive allosteric modulators of TRPC4, primary screen, cell-based, mouse TRPC4beta, HEK293 mu-opioid, Fluo-4 calcium; B-score at 10 µM; 310,000 tested, 0.42% active; DAMGO EC20, Fluo-4 Ca2+ flux; stronger effect = higher value;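 active = B-score of calcium response area above 5 SD of library B-scores, with initial fluorescence ratio within 5 SD of library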
# TRPC4 block = inhibitors of mouse TRPC4 channel, primary screen, Fluo4 calcium, HEK293 TRPC4beta/mu-opioid cells; DAMGO-evoked Fluo4 calcium flux; stronger effect = lower value; Short transient receptor potential channel 4 (Mus musculus), Q9QUQ5; 300,000 tested, 0.39% active; AID 2247, 2010; B-score at 10 µM;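 active = B-score over 3 SD under the library average, no early fluorescence shift, positive overall ratio signal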
#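 Assay system: Stable TRPC4beta/mu-opioid receptor HEK293 cells | Reagent: DAMGO in two steps, submaximal then maximal | Compound dosing: Single concentration per test compound | Signal: Fluo4 Ca2+ flux fluorescence | Evaluation: Per-well B score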
# Hits are given with their value; - = inactive.
SMILES,TRPC4 act,TRPC6 inh,TRPC6 activator,TRPC4 potent,TRPC4 block
CC(C)NOC(=O)c1ccc(Cl)cc1,-,-,-,-,-
Oc1cccc(C2c3[nH]c4ccccc4c3CCN2Cc2ccc3c(c2)CCO3)c1 (centres undefined),-,-,-,-,-6
CCCS(=O)(=O)N1CCN(Cc2ccc3c(c2)c2ccccc2n3CC)CC1,-,-,-,-,-
O=C(Nc1cccc(C(F)(F)F)c1)c1cccc(NS(=O)(=O)c2ccc(O)c(C(=O)O)c2)c1,-,-,-,22,-
C=CCN1CCN(C(c2cccc(OC)c2OC)c2nnnn2CCC(C)C)CC1 (centres undefined),-,-,-,-,-7
COc1ccc(C(=O)NC(=S)Nc2ccc(CN3CCCCC3)cc2)cc1Cl,-,-,-,-,-
O=C(CSc1nnc(CNC(=O)c2c(F)cccc2Cl)o1)NCc1ccc(F)cc1,-,-,-,-,-
CC(C)CCNCC(O)CON=C1c2ccccc2-c2ccccc21 (centres undefined),66,-,-,-,-
COc1cc(/C=C2/CCCC(C(=O)C(F)(F)F)=C2O)ccc1O,-,-,-,-,-
COc1ccccc1C(=O)NNC(=S)NC(=O)c1ccco1,77,-,-,-,-
C/C(N)=C(/C#N)C(=O)COC(=O)c1ccncc1,-,-,-,-,-
CCCC[C@@H]1CNCCN1CCc1cc(C(F)(F)F)cc(C(F)(F)F)c1,-,-,-,-,-
CCC1(c2ccccc2)NC(=O)N(CC(=O)Nc2ccc(OC)nc2)C1=O (centres undefined),-,-,-,-,-
CCCCN(CC)CCNC(=O)c1cc2c(-c3ccc(Cl)cc3)nn(C)c2s1,94,-,-,-,-
CCN(CC)c1ncnc2c1[nH]c1ccccc12,-,-,-,-,-5
CCCNCc1cc(Br)ccc1OCC(=O)NCCc1ccccc1,-,-,-,-,-6
CCOc1ccccc1NC(=O)CN1C(=O)COc2ccc(C)cc21,-,-,-,-,-
CC(Oc1ccccc1)C(=O)Nc1cc(Cl)ccc1-n1cncn1 (centres undefined),-,-,-,-,-
COc1ccc(OC)c(Nc2cc(-c3ccccc3)nc(N)n2)c1,-,-5.4,-,-,-7
c1ccc(C2(CN3CCNC[C@H]3Cc3cccc4ccccc34)CC2)cc1,84,-,-,-,-
Cc1cccc(/C=N/NC(=O)NC2CCCCC2)c1,-,-,-,-,-
CCCCN(CC)CCCNC(=O)C1c2ccccc2C(=O)N(C)C1c1cn(C)c2ccccc12 (centres undefined),80,-,-,-,-
Cc1oc(C(C)(C)C)cc1C(=O)N1CCN(c2ncccc2C(F)(F)F)CC1,-,-,-,11,-
Cc1cc(C=O)c(C)n1-c1ccc(Oc2ccc([N+](=O)[O-])cn2)cc1,-,-,-,-,-
Cc1ccc(/C=N/NC(=O)NC2CCCCC2)o1,-,-,-,72,-
SMILES,TRPC4 act,TRPC6 inh,TRPC6 activator,TRPC4 potent,TRPC4 block
CCOc1ccc(N(CC(=O)N2CCCCCC2)S(=O)(=O)c2ccc(C)cc2)cc1,-,-,-,-,-
Cc1csc(/C(=N/OC(=O)c2ccco2)C(N)=O)n1,-,-,-,10,-
Fc1cccc(Cl)c1C1Nc2cccc3cccc(c23)N1,-,-,-,-,-
O=C(c1ccc([N+](=O)[O-])s1)N1CCN(c2cccc(Cl)c2)CC1,-,-,-,-,-6
Cc1ccc(C)c(N(CC(=O)NC2CCCC2)S(=O)(=O)c2ccccc2)c1,-,-,-,-,-
COc1ccccc1N1CCN(CCCCN2C(=O)C3CCCCN3C2=O)CC1 (centres undefined),-,-,-,-,-
CC(C)c1ccc(/C=C/C(=O)NC2CCCCC2)cc1,-,-,-,-,-
CCOc1ccc(-c2cc(NC(=O)c3c(F)cccc3F)c(C(=O)O)s2)cc1,-,-,-,-,-5
COCC(C)NC(=O)C(C)N1c2cccc3cccc(c23)S1(=O)=O (centres undefined),-,-,-,-,-
Cc1cc(=O)n(Cc2ccccc2)c2ccccc12,-,-,-,-,-
Cc1cccc([C@@H]2[C@@H]3C(=O)N(Cc4ccccc4)C(=O)[C@@H]3[C@]3(Cc4ccccc4)C(=O)N(c4ccc(C(F)(F)F)cc4)C(=O)N23)c1,-,-,-,-,-
Cc1ccc(C)c2[nH]c(=O)c(C(c3nnnn3C3CCCC3)N3CCOCC3)cc12 (centres undefined),-,-,-,23,-
COc1ccc(O)c(C(=O)c2cnc3c(c2)c(=O)[nH]c(=O)n3C)c1,-,-,-,-,-6
Cc1cc(C=O)c(C)n1-c1ccc(NC2CCCC2)c([N+](=O)[O-])c1,-,-,-,13,-
CN1CCN(C(=O)C23CC4CC(C)(CC(C)(C4)C2)C3)CC1,-,-,-,-,-6
CNCCCCOc1ccccc1-c1ccccc1,52,-,-,-,-
Cc1cc2ncc(-c3cccs3)nc2cc1C,-,-,-,-,-
Cc1csc2c(N3CCN(C(=O)c4ccc(C(C)(C)C)cc4)CC3)ncnc12,67,-,-,-,-
Cc1ccccc1OCCC(=O)Nc1ccc(N2CCOCC2)cc1N1CCOCC1,-,-,-,-,-
Cn1c(-c2c(N)n(CCCc3ccccc3)c3nc4ccccc4nc23)nc2ccccc21,-,-,-,-,-
CN(CCc1ccccn1)C(=O)CC1C(=O)NCCN1Cc1ccccc1C(F)(F)F (centres undefined),131,-,-,-,-
COC1c2ccccc2C(=O)N1Cc1ccc(F)cc1 (centres undefined),-,-,-,-,-
CCOC(=O)c1c(NC(NC(C)=O)C(Cl)(Cl)Cl)sc2c1CCCC2 (centres undefined),-,-,-,21,-
FC(F)C(F)(F)c1cc(-c2ccc(Cl)cc2)n[nH]1,50,-,-,-,-
Cc1cccc(N2CCN(C(=O)c3cc(COc4ccc(F)c(F)c4)on3)CC2)n1,-,-,-,-,-
O=C(OCC(=O)N1CCc2ccccc2C1)c1cccc([N+](=O)[O-])c1,-,-,-,-,-6
O=C1C2N=NN(CC(=O)N3N=C(c4ccccc4)CC3c3ccc([N+](=O)[O-])cc3)C2C(=O)N1c1ccccc1 (centres undefined),-,-,-,-,-
CN(CC1CCCN(CCc2cccc(C(F)(F)F)c2)C1)C(=O)c1cc2ccccc2o1 (centres undefined),-,-,-,-,-8
